Experiment [1] can be described thus: Extrapyramidal syndrome(EPS) signs in cebus monkeys, activity expressed as MED mg/kg per orally. The class given is functional. Particulars: po; read-out: MED. Summed up:
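Cebus monkeys previously sensitized to haloperidol, observed for dystonic signs after oral dosing. Minimal effective dose determined in at least three animals.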

Experiment [2] relates to Mus musculus. The experiment in a line: Inhibition of ataxia in mice by intraperitoneal administration. The class given is functional. Particulars: ip. Summed up: (§1)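 Mice scored for inhibition of spontaneous locomotor activity and for ataxia (impaired motor coordination). Nine mice per dose; ED50 derived from at least three doses.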
The subject of experiment [3] is Mus musculus. Nature of the experiment: Inhibition of locomotor activity (LMA) and motor coordination in mice by intraperitoneal administration. It counts as functional. Particulars: ip. Summed up:
as §1

For experiment [4], the system named is Rattus norvegicus. The experiment in a line: Inhibition of self-stimulation in rats, activity expressed as ED50 mg/kg per orally. Particulars: po. It counts as functional. Summed up:
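Oral dosing in rats; suppression of high baseline self-stimulation measured; ED50 given in mg/kg.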

Experiment [5] concerns Rattus norvegicus. Nature of the experiment: Effect on serum prolactin level, activity expressed as percent control at 23.7 mg/kg per orally. It counts as functional. Particulars: in the assay text read “27.0 mg/kg” for “23.7 mg/kg”. Put shortly:
(§2)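 Rats dosed orally and killed 1 h after administration; serum prolactin measured. Values are means from groups of five animals, expressed as % of vehicle control.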

Experiment [6] deals with Rattus norvegicus. Nature of the experiment: Effect on serum prolactin level, activity expressed as percent control at 27.0 mg/kg per orally. It counts as functional. Summed up: as §2
The test system of experiment [7] is Rattus norvegicus. Nature of the experiment: Inhibition of sidman avoidance in rats, activity expressed as ED50 mg/kg per orally. Particulars: po. It counts as functional. Summed up:
(§3)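 Sidman avoidance in rats or squirrel monkeys with oral dosing; ED50 given in mg/kg.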

A short description of experiment [8]: Inhibition of sidman avoidance in squirrel monkeys, activity expressed as ED50 mg/kg per orally. It counts as functional. Particulars: po. Summed up:
as §3

The target in the next experiment is D(2) dopamine receptor (Rattus norvegicus, UniProt P61169). Nature of the experiment: In vitro binding affinity against Dopamine receptor D2 by displacement of [3H]haloperidol from rat striatal membranes. The class given is cell membranes, Membrane.
The target of the next experiment is D(1A) dopamine receptor (Rattus norvegicus, UniProt P18901). The experiment in a line: Affinity for displacement of [3H]SCH-23390 labeled Dopamine receptor D1. Put shortly: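 [3H]SCH23390 binding (D1 label), run by a method from earlier work. IC50 obtained by non-linear regression over four or five concentrations. Reference standard SCH23390 included.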
(Loss of bound radioactivity is the signal in a displacement assay; it reports binding, not function.)

The test system of experiment [9] is Rattus norvegicus. The experiment in a line: Effect on serum prolactin level, activity expressed as percent control at 23.7 and 27.0 mg/kg per orally. It counts as functional. Put shortly:
as §2

For experiment [10], the target named is alpha-1 adrenergic receptor (Rattus norvegicus). Nature of the experiment: Affinity for displacement of [3H]WB-4101 labeled alpha-1 adrenergic receptor.
Experiment [11] has as its target alpha-2 adrenergic receptor (Rattus norvegicus). The experiment in a line: Affinity for displacement of [3H]clonidine labeled alpha-2 adrenergic receptor.

As usually defined, the ED50 is the dose that gives a 50% effect, or the effect in half of the subjects. Higher therefore signals a need for a large dose. By IC50 is commonly meant the concentration needed to halve the response being measured.

D(2) dopamine receptor, sequence (P61169 whole entry): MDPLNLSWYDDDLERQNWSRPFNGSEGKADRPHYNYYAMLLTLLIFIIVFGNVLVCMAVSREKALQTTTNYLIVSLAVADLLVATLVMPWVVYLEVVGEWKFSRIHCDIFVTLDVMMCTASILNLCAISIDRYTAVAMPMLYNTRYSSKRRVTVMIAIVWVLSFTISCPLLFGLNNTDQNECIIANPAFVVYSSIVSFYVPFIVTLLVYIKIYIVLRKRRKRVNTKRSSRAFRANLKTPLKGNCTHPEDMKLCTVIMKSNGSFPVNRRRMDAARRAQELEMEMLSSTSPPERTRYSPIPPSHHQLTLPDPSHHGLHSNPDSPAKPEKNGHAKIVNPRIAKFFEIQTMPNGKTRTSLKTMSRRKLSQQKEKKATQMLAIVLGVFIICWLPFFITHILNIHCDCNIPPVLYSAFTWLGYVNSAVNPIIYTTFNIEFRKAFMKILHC
D(1A) dopamine receptor, sequence (P18901 whole entry): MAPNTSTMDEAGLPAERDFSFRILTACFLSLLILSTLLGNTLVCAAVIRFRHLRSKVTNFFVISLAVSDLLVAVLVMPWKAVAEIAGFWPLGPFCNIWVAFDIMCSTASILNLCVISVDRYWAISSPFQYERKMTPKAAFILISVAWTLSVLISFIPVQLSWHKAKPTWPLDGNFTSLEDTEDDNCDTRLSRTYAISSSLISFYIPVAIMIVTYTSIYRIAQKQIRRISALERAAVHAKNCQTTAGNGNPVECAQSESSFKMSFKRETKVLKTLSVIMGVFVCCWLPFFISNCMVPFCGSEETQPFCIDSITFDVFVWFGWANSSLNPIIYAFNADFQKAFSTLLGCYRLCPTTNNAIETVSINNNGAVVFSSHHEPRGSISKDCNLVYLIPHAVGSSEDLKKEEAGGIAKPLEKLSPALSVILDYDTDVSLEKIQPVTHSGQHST

With `CSc1ccc2c(c1)N(CCC1CCCCN1C)c1ccccc1S2` (stereo not given) [THIORIDAZINE], the minimal effective dose in experiment [1] worked out at 2.5 mg/kg. The ED50 is greater than 100 mg/kg with Mus musculus [2]; 2.9 mg/kg with Mus musculus [3]; 28.3 mg/kg with Rattus norvegicus [4]; 14.4 mg/kg in the experiment on Rattus norvegicus [7]; 4 mg/kg in [8]. The Control with Rattus norvegicus [5] and with Rattus norvegicus [6] was 918% in each case.

Regarding `Cc1[nH]n(C)c(=O)c1C(=N)c1ccc2ccccc2c1`, the ED50 is greater than 100 mg/kg in the experiment with Mus musculus [2] and 65.6 mg/kg in the experiment on Mus musculus [3].

Take `Cc1[nH]n(C)c(=O)c1C(=N)c1ccc(Cl)c(Cl)c1`: the 50% effective dose (ED50) in the experiment with Mus musculus [2] is greater than 30 mg/kg; in the experiment with Mus musculus [3], 26.4 mg/kg.

Take `Cn1[nH]cc(C(=N)c2cccc(Cl)c2)c1=O`: the ED50 is greater than 100 mg/kg with Mus musculus [2] and 47.8 mg/kg with Mus musculus [3].

Take `COc1ccc(C(=N)c2c(C)[nH]n(C)c2=O)cc1`: the ED50 in the experiment on Mus musculus [2] and with Mus musculus [3] was greater than 100 mg/kg in each case.

Turning to `Cc1[nH]n(C)c(=O)c1C(=N)c1ccc(N)cc1`, the ED50 with Mus musculus [2] and with Mus musculus [3] was greater than 100 mg/kg throughout.

On to `Cc1[nH]n(C)c(=O)c1C(=N)c1ccc(Cl)cc1`, for which the figures for the ED50 in the experiment with Mus musculus [2] and in the experiment with Mus musculus [3] were greater than 56 mg/kg and 18.9 mg/kg, respectively.

For `CCCCn1[nH]c(C)c(C(=N)c2ccccc2)c1=O`, the values for the ED50 in the experiment with Mus musculus [2] and with Mus musculus [3] were greater than 100 mg/kg and 48.7 mg/kg, respectively.

On to `Cn1[nH]cc(C(=N)c2ccccc2)c1=O`, for which the figures for the ED50 with Mus musculus [2] and with Mus musculus [3] were greater than 100 mg/kg and 49.1 mg/kg, respectively.

`Cc1[nH]n(C)c(=O)c1C(=N)c1ccc(C(F)(F)F)cc1`: the IC50 at D(2) dopamine receptor was greater than 10 µM. Further, the ED50 with Mus musculus [2] is greater than 30 mg/kg; in the experiment with Mus musculus [3] it was 31.4 mg/kg.

`CCn1[nH]c(C)c(C(=N)c2cccc(Cl)c2)c1=O` came in with an IC50 on D(2) dopamine receptor greater than 10 µM. The results for the ED50 with Mus musculus [2] and in the experiment with Mus musculus [3] were 45.3 mg/kg and 16 mg/kg, respectively.

Take `Cc1[nH]n(C)c(=O)c1C(=N)c1cccc(F)c1`: the IC50 on D(2) dopamine receptor was greater than 10 µM. For the same compound, the ED50 is 63.6 mg/kg in the experiment on Mus musculus [2] and 35.6 mg/kg in the experiment on Mus musculus [3].

Consider `CCCCn1[nH]c(C)c(C(=N)c2cccc(Cl)c2)c1=O`, for which the ED50 in the experiment with Mus musculus [2] was found to be 62.5 mg/kg; in the experiment with Mus musculus [3], 88.3 mg/kg.

As to `Cc1[nH]n(C)c(=O)c1C(=N)c1ccccc1Cl`, the values for the median effective dose (ED50) with Mus musculus [2] and in the experiment on Mus musculus [3] were 50.8 mg/kg and 31.1 mg/kg, respectively.

As to `CCCn1[nH]c(C)c(C(=N)c2cccc(Cl)c2)c1=O`, on D(2) dopamine receptor, the IC50 is greater than 10 µM. Moreover, the ED50 is greater than 30 mg/kg in the experiment on Mus musculus [2] and 21.5 mg/kg in the experiment with Mus musculus [3].

`Cc1[nH]n(C)c(=O)c1/C(=N/C(=O)C(Cl)Cl)c1cccc(Cl)c1` had an IC50 at D(2) dopamine receptor greater than 1 µM. The ED50 in the experiment with Mus musculus [2] was greater than 100 mg/kg; in the experiment on Mus musculus [3], 35.5 mg/kg.

With `C/N=C(/c1cccc(Cl)c1)c1c(C)[nH]n(C)c1=O`, the ED50 in the experiment on Mus musculus [2] was 73.1 mg/kg; in the experiment with Mus musculus [3] it was 50.5 mg/kg.

Compound `Cc1[nH]n(C)c(=O)c1C(=N)c1ccc(F)cc1` returned an IC50 on D(2) dopamine receptor greater than 10 µM. Also, the results for the ED50 in the experiment with Mus musculus [2] and in the experiment on Mus musculus [3] were greater than 30 mg/kg and 15 mg/kg, respectively.

For `Cc1[nH]n(C(C)C)c(=O)c1C(=N)c1cccc(Cl)c1`, the IC50 on D(2) dopamine receptor is greater than 10 µM. Also, the median effective dose (ED50) in the experiment with Mus musculus [2] is greater than 30 mg/kg; with Mus musculus [3], 25 mg/kg.

Consider `Cc1[nH]n(C)c(=O)c1C(=N)c1cccs1`, for which the values for the ED50 with Mus musculus [2] and in the experiment on Mus musculus [3] were greater than 90 mg/kg and 40.5 mg/kg, respectively.

As to `Cc1ccc(C(=N)c2c(C)[nH]n(C)c2=O)cc1`, the ED50 in the experiment on Mus musculus [2] and in the experiment with Mus musculus [3] was greater than 100 mg/kg each time.

For the compound `CCc1[nH]n(C)c(=O)c1C(=N)c1cccc(Cl)c1`, the ED50 came to 47.6 mg/kg in the experiment on Mus musculus [2] and 60.6 mg/kg with Mus musculus [3].

In the experiment on Mus musculus [2], `CN1CCN(C2=Nc3cc(Cl)ccc3Nc3ccccc32)CC1` [CLOZAPINE] displayed an ED50 of 10 mg/kg.

With `Cc1cccc(C(=N)c2c(C)[nH]n(C)c2=O)c1`, the ED50 with Mus musculus [2] is 79.3 mg/kg; with Mus musculus [3], 33.1 mg/kg.

On to `Cc1[nH]n(C)c(=O)c1C(=N)c1cccc(C(F)(F)F)c1`, for which the ED50 in the experiment with Mus musculus [2] and in the experiment on Mus musculus [3] was greater than 30 mg/kg throughout.

Turning to `Cc1[nH]n(C)c(=O)c1C(=N)c1cccc([N+](=O)[O-])c1`, the ED50 in the experiment on Mus musculus [2] is greater than 100 mg/kg; in the experiment with Mus musculus [3], 38.8 mg/kg.

Take `Cc1[nH]n(C)c(=O)c1C(=N)c1ccccc1`: the IC50 on D(2) dopamine receptor is greater than 10 µM. In addition, the values for the ED50 with Mus musculus [2] and in the experiment on Mus musculus [3] were 30.2 mg/kg and 13.9 mg/kg, respectively.

Take `Cc1[nH]n(C)c(=O)c1C(=N)c1ccco1`: the values for the ED50 in the experiment with Mus musculus [2] and with Mus musculus [3] were greater than 100 mg/kg and 33.6 mg/kg, respectively.

For the compound `Cc1[nH]n(C)c(=O)c1C(=N)c1ccc([N+](=O)[O-])cc1`, the ED50 with Mus musculus [2] and in the experiment on Mus musculus [3] was greater than 90 mg/kg throughout.

As to `COc1ccccc1C(=N)c1c(C)[nH]n(C)c1=O`, the figures for the ED50 in the experiment with Mus musculus [2] and in the experiment on Mus musculus [3] were 87.9 mg/kg and 46.6 mg/kg, respectively.

As to `CCCn1[nH]c(C)c(C(=N)c2ccccc2)c1=O`, the ED50 with Mus musculus [2] came to 25.2 mg/kg; in the experiment on Mus musculus [3], 11.6 mg/kg.

For `Cc1[nH]n(C)c(=O)c1C(=N)c1cccc(Br)c1`, the IC50 at D(2) dopamine receptor is greater than 10 µM. The ED50 is greater than 30 mg/kg in the experiment with Mus musculus [2] and 20.5 mg/kg in the experiment on Mus musculus [3].

`CCn1[nH]c(C)c(C(=N)c2ccccc2)c1=O` returned an IC50 on D(2) dopamine receptor greater than 10 µM. Besides, the ED50 in the experiment on Mus musculus [2] worked out at 21.5 mg/kg; in the experiment on Mus musculus [3], 11.8 mg/kg.

As to `Cc1[nH]n(C)c(=O)c1C(=N)c1cc(Cl)cc(Cl)c1`, the ED50 in the experiment on Mus musculus [2] was greater than 100 mg/kg; in the experiment with Mus musculus [3], 34.9 mg/kg.

At D(2) dopamine receptor, `Cc1[nH]n(C)c(=O)c1/C(=N/C(=O)C(F)(F)F)c1cccc(Cl)c1` had an IC50 greater than 10 µM. For the same compound, the ED50 in the experiment with Mus musculus [2] is greater than 100 mg/kg; with Mus musculus [3], 17.9 mg/kg.

At D(2) dopamine receptor, `CC(=O)/N=C(\c1cccc(Cl)c1)c1c(C)[nH]n(C)c1=O` showed an IC50 greater than 1 µM. In addition, the figures for the ED50 in the experiment on Mus musculus [2] and in the experiment with Mus musculus [3] were greater than 100 mg/kg and 25.1 mg/kg, respectively.

`Cc1[nH]n(C)c(=O)c1C(=N)c1cccc(Cl)c1`: in experiment [1], the minimal effective dose was greater than 100 mg/kg. Further, the IC50 (at D(1A) dopamine receptor; at D(2) dopamine receptor; in experiment [10]; in [11]) was greater than 10 µM throughout. Moreover, the ED50 in the experiment on Mus musculus [2] is greater than 100 mg/kg; with Mus musculus [3], 15.2 mg/kg; in the experiment with Rattus norvegicus [4], 23.7 mg/kg; in the experiment with Rattus norvegicus [7], 17 mg/kg; in [8] it was 16.3 mg/kg. Moreover, the Control in the experiment on Rattus norvegicus [9] was -25%.

Source of the values: ChEMBL document CHEMBL1123615, “1,3-Dialkyl-4-(iminoarylmethyl)-1H-pyrazol-5-ols. A series of novel potential antipsychotic agents” (J Med Chem, 1987).
